Laboratory results from ChEMBL document CHEMBL1134771, “Synthesis and antimalarial activity of novel medium-sized 1,2,4,5-tetraoxacycloalkanes” (J Med Chem, 2001).

What was measured:
FM3A = experiment: in vitro cytotoxicity against mouse mammary tumor in cell culture.; format: functional, cell-based
Summary of the method: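 Mouse mammary tumor FM3A cells in culture, used as a mammalian cytotoxicity control; EC50 determined.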

Mus musculus [1] = experiment: in vivo antimalarial activity against Plasmodium berghei infected mice (Mus musculus) on oral administration; format: functional
Summary of the method: (§1)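 Mice infected with P. berghei NK 65. Compounds were prepared in olive oil at various concentrations and given orally to groups of five mice once daily on days 0–3, starting on the day of infection. Parasitemia was read on day 4, and ED50/ED90 were derived by the earlier protocol.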

Mus musculus [2] = experiment: in vivo antimalarial activity against Plasmodium berghei infected mice (Mus musculus) on intraperitoneal administration; format: functional; conditions: ip
Summary of the method: as §1, with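 “injected intraperitoneally into” for “given orally to”, “measured” for “read”, “calculated” for “derived”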

Mus musculus [3] = experiment: In vivo antimalarial activity against Plasmodium berghei infected mice (Mus musculus) on oral administration; format: functional; summary of the method: as §1
Plasmodium falciparum = experiment: In vitro antimalarial activity for Plasmodium falciparum; format: functional, organism-based
Summary of the method: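 Chloroquine-sensitive P. falciparum FCR-3 strain cultured in vitro; EC50 determined.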

[4] = Mean of EC50 value for FM3A cells/ mean of EC50 value for Plasmodium falciparum; format: functional
Summary of the method: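 Selectivity is the mean EC50 against FM3A mouse mammary tumor cells divided by the mean EC50 against P. falciparum FCR-3.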

| Compound | EC50 (FM3A) | ED90 (Mus musculus [1]) | ED50 (Mus musculus [2]) | ED90 (Mus musculus [2]) | ED50 (Mus musculus [3]) | EC50 (Plasmodium falciparum) | Selectivity [4] |
| --- | --- | --- | --- | --- | --- | --- | --- |
| CC(C)(C)C1CCC2(CC1)OOCCCOO2 | 30 µM | 84 mg/kg | 15 mg/kg | 30 mg/kg | 52 mg/kg | 3 nM | 10000 |
| C1CCCCCC2(CCCCC1)OOCCCOO2 | 8 µM | 40 mg/kg | 12 mg/kg | 20 mg/kg | 20 mg/kg | 25 nM | 320 |
| C1CCCCCC2(CCCCC1)OOCCCCCCCCOO2 | 29 µM |  |  |  |  | 1700 nM | 17 |
| C1CCCCCC2(CCCCC1)OOCCCCOO2 | 17 µM |  | 48 mg/kg | 65 mg/kg |  | 100 nM | 170 |
| C1CCCCCC2(CCCCC1)OOCCCCCCOO2 | 16 µM |  | 160 mg/kg | > 200 mg/kg |  | 10 nM | 1600 |
| CCCCCCC1(CCCCCC)OOCCCOO1 | 19 µM |  | 60 mg/kg | 91 mg/kg |  | 200 nM | 95 |
| C1CCCCCC2(CCCCC1)OOCCCCCOO2 | 12 µM |  |  |  |  | 280 nM | 43 |
| C1COOC2(OOC1)C1CC3CC(C1)CC2C3 | 58 µM |  | 100 mg/kg |  |  | 50 nM | 1160 |
| CCCCCC1(CCCCC)OOCCCOO1 | 34 µM |  | 30 mg/kg | 58 mg/kg |  | 310 nM | 110 |
| C[C@@H]1CC[C@H]2[C@@H](C)C(=O)O[C@@H]3O[C@@]4(C)CC[C@@H]1[C@]32OO4 [ARTEMISININ] |  | 89 mg/kg | 5 mg/kg | 32 mg/kg | 13 mg/kg | 10 nM | 1000 |
